Measured values reported in ChEMBL document CHEMBL3272335, “Dibenz[b,e]oxepinalkanoic acids as nonsteroidal antiinflammatory agents. 1. 6,11-Dihydro-11-oxodibenz]b,e]oxepin-2-acetic acids” (J Med Chem, 1977).

Experiments:
[1] = system: Rattus norvegicus; assay: Antiinflammatory activity in Wistar rat assessed as inhibition of carrageenan-induced paw edema at 50 mg/kg, po administered 1 hr prior to carrageenan challenge measured 3 hrs post-carrageenan injection; assay type: functional
Procedure, shortened: (§1)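 Female Carworth Wistar rats (120-150 g), ten per group, are fasted 12-16 h with water allowed. Compounds are given orally as an aqueous Tween 80 suspension (10 ml/kg); controls get vehicle. After 1 h, 0.1 ml of 1% carrageenan is injected subplantar into the left hind paw. Paw volume is read by mercury displacement before and 3 h after injection. Result is % edema difference versus control.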

[2] = system: Rattus norvegicus; assay: Antiinflammatory activity in po dosed Wistar rat assessed as inhibition of carrageenan-induced paw edema administered 1 hr prior to carrageenan challenge measured 3 hrs post-carrageenan injection; assay type: functional; procedure, shortened: as §1
[3] = system: Mus musculus; assay: Analgesic activity in po dosed CD-1 mouse assessed as inhibition of phenylquinone-induced writhing administered prior to phenylquinone challenge measured 5 mins after phenylquinone injection; assay type: functional; conditions: CD-1, po
Procedure, shortened: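 Male CD-1 Charles River mice (18-24 g), fed ad libitum, are dosed orally with drug as an aqueous suspension with Tween 80 (10 ml/kg); controls get vehicle. Phenylquinone (0.125% in 5% aqueous ethanol) is given ip at 10 ml/kg at the peak-activity time. Writhes are counted for 10 min, starting 5 min post-injection. Ten mice per group, four doses. Result is % inhibition of writhes versus control; ED50 by Litchfield-Wilcoxon.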

[4] = system: Rattus norvegicus; assay: Antiinflammatory activity against Mycobacterium butyricum adjuvant-induced polyarthritis in po dosed Lewis albino rat assessed as decrease in adjuvant treated paw edema administered daily for 21 days […]; assay type: functional
Procedure, shortened: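 Female Charles River-Lewis albino rats (150-170 g), ten per group, housed individually. Heat-killed Mycobacterium butyricum in paraffin oil (0.5 mg/0.1 ml) is injected into the left hind paw. Oral dosing starts the day before adjuvant and continues daily for 21 days, using a Tween 80 aqueous suspension. Paw volume is measured by mercury displacement from injection day onward. ED50 by Litchfield-Wilcoxon, with 95% confidence limits.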

[5] = Therapeutic ratio of ID50 for ulcerogenicity in Wistar rat to ED50 for antiinflammatory activity against Mycobacterium butyricum adjuvant-induced polyarthritis in Lewis albino rat adjuvant treated paw; assay type: ADME; conditions: in vivo, read-out: TI
Procedure, shortened: (§2)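 Ratio of the gastric irritation ID50 (oral dose, Wistar rats, lesions scored as irritation in 50% of animals) to the adjuvant polyarthritis ED50 (Lewis rats, 21-day oral dosing). The ED50 is taken from the adjuvant-injected paw or the noninjected paw, with paw volume measured by mercury displacement.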

[6] = Ulcerogenicity in po dosed Wistar rat assessed as induction of gastric irritation; assay type: toxicity, organism-based, Stomach; conditions: in vivo, read-out: ID50 (the source's name)
Procedure, shortened: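 Groups of eight male Wistar rats (150-175 g) are fasted 48 h with water allowed, then dosed orally (10 ml/kg); controls get vehicle. Rats are killed at 3, 5 and 7 h post-dose, and stomach and intestines are examined for erosion, ulcer or perforation. ID50 is the dose causing irritation in 50% of animals.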

[7] = Therapeutic ratio of ID50 for ulcerogenicity in Wistar rat to ED50 for antiinflammatory activity against Mycobacterium butyricum adjuvant-induced polyarthritis in Lewis albino rat non-injected paw; assay type: ADME; conditions: in vivo, read-out: TI; procedure, shortened: as §2
[8] = system: Rattus norvegicus; assay: Antiinflammatory activity against Mycobacterium butyricum adjuvant-induced polyarthritis in po dosed Lewis albino rat assessed as decrease in non-injected paw edema administered daily for 21 days […]; assay type: functional
Procedure, shortened: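 Female Charles River-Lewis albino rats, 150-170 g, groups of ten, housed singly; heat-killed dry Mycobacterium butyricum in white paraffin oil (0.5 mg/0.1 ml) injected into left hind paw. Oral dosing as aqueous suspension with Tween 80 (10 ml/kg), starting the day before adjuvant and daily for 21 days; vehicle controls. Paw volume by mercury displacement from injection day onward; ED50 by Litchfield-Wilcoxon with 95% confidence limits.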

`O=C(O)Cc1ccc2c(c1)C(=O)c1ccccc1CS2` showed an inhibition in vivo at 50 mg/kg [1] of 42.7%.
For `NC(=O)Cc1ccc2c(c1)C(=O)c1ccccc1CO2`, the ED50 [2] was > 100 mg/kg and the ED50 [3] was > 100 mg/kg.
With `O=C(O)Cc1ccc2c(c1)Cc1ccccc1CO2` the ED50 [2] was 200 mg/kg.
Work on `COC(=O)Cc1ccc2c(c1)C(=O)c1ccccc1CO2` yielded an ED50 [2] of 31 mg/kg and an ED50 [3] of 26.6 mg/kg.
For `CCOC(=O)Cc1ccc2c(c1)C(=O)c1ccccc1CO2`, the ED50 [2] was 6.85 mg/kg and the ED50 [3] was > 50 mg/kg.
`O=C(O)Cc1ccc2c(c1)C(=O)c1ccc(Cl)cc1CO2` showed an ED50 [2] of 26.5 mg/kg and an ED50 [3] of 34.3 mg/kg.
With `COc1ccc2c(c1)COc1ccc(CC(=O)O)cc1C2=O` the ED50 [2] was 58.6 mg/kg and the ED50 [3] was > 50 mg/kg.
For `O=C(O)Cc1ccc2c(c1)C(=O)c1cc(Cl)ccc1CO2`, the ED50 [2] was > 50 mg/kg and the ED50 [3] was > 50 mg/kg.
`CCCOC(=O)Cc1ccc2c(c1)C(=O)c1ccccc1CO2` showed an ED50 [2] of 3.55 mg/kg and an ED50 [3] of 16.7 mg/kg.
In the case of `CC(C)OC(=O)Cc1ccc2c(c1)C(=O)c1ccccc1CO2`, the ED50 [2] was 6.84 mg/kg and the ED50 [3] was < 50 mg/kg.
Work on `CCCCOC(=O)Cc1ccc2c(c1)C(=O)c1ccccc1CO2` yielded an ED50 [2] of 14.7 mg/kg and an ED50 [3] of 12.7 mg/kg.
For `CCCCCOC(=O)Cc1ccc2c(c1)C(=O)c1ccccc1CO2`, the ED50 [2] was 2.9 mg/kg and the ED50 [3] was > 50 mg/kg.
In the case of `O=C(Cc1ccc2c(c1)C(=O)c1ccccc1CO2)OCc1ccccc1`, the ED50 [2] was > 50 mg/kg.
For `O=C(O)Cc1cc(Cl)c2c(c1)C(=O)c1ccccc1CO2`, the ED50 [2] was > 50 mg/kg.
In the case of `O=C(O)Cc1ccc2c(c1)C(=O)c1cccc(Cl)c1CO2`, the ED50 [2] was < 50 mg/kg and the ED50 [3] was > 50 mg/kg.
`O=C(O)Cc1ccc2c(c1)C(=O)c1cc(F)ccc1CO2` showed an ED50 [2] of 356 mg/kg.
For `O=C(O)Cc1ccc2c(c1)C(=O)c1cc(C(F)(F)F)ccc1CO2`, the ED50 [2] was > 50 mg/kg.
In the case of `Cc1cccc2c1C(=O)c1cc(CC(=O)O)ccc1OC2`, the ED50 [2] was > 50 mg/kg.
For `OCCc1ccc2c(c1)C(O)c1ccccc1CO2` (centres undefined), the ED50 [2] was > 200 mg/kg.
In the case of `COC(=O)Cc1ccc2c(c1)C(O)c1ccccc1CO2` (centres undefined), the ED50 [2] was > 200 mg/kg.
With `COC(=O)Cc1ccc2c(c1)C(OC)c1ccccc1CO2` (centres undefined) the ED50 [2] was > 200 mg/kg.
In the case of `COc1ccc2c(c1)c(CC(=O)O)c(C)n2C(=O)c1ccc(Cl)cc1` [INDOMETHACIN], the ED50 [4] was 0.47 mg/kg, the selectivity ratio [5] was 3.8 and the TD50 [6] was 1.8 mg/kg. For the same compound, the ED50 [3] was 0.7 mg/kg, the selectivity ratio [7] was 6.7 and the ED50 [8] was 0.27 mg/kg.
For `O=C(O)Cc1ccc2c(c1)C(=O)c1ccccc1CO2` [ISOXEPAC], the ED50 [4] was 2.1 mg/kg, the selectivity ratio [5] was 39 and the TD50 [6] was 82.5 mg/kg. For the same compound, the ED50 [3] was 7.57 mg/kg, the selectivity ratio [7] was 78 and the ED50 [8] was 1.06 mg/kg.
